# Many of the other results were omitted from the sample, so hits are more common in it than they were.
# TLR4 MyD88 comp = blocks binding of human TLR4 to MyD88; inhibition, % at 8.4 µM; HeLa CL3-4 TLR4/MyD88 BLA complementation, FRET ratio; O00206+Q99836; actives 0.18% (n = 200,000); in the data active = inhibition above about 25%;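 note: 0% = vehicle and 100% = reference inhibitor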
# UPR XBP1 act = adaptive UPR (XBP1) activation. CHO-XBP1 luciferase reporter, IRE1-XBP1 UPR activation, luminescence; percent of tunicamycin response, DMSO as zero. activation, % at 20 µM. actives 0.33% (n = 330,000). AID 463104;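 active = versus positive control, 20 µM dose yields 30% or more activation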;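 note: 100% = tunicamycin at 10 µg/mL and 0% = DMSO only wells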
#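 assay system = CHO-XBP1 luciferase reporter cells | amount = 1000 cells/well | buffer or medium = F12 plus 10% FBS | compound dosing = single point, 20 µM final compound, 1% DMSO | incubation = 16-18 h cell attachment at 37 °C, then 6 h compound exposure | detection = Steady-Glo luminescence read | controls = tunicamycin 10 µg/mL and vehicle-only wells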
# UPR CHOP act = activators of apoptotic arm of unfolded protein response (CHOP). activation, % at 10 µM. actives 0.34% (n = 330,000). CHO-CHOP luciferase reporter, UPR activation, luminescence; percent of tunicamycin response over DMSO baseline;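 active = at 10 µM dose, activation of 40% or more, normalized to positive control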;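 note: 100% = tunicamycin at 10 µg/mL and 0% = DMSO alone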
#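 assay system = CHO CHOP reporter cells | amount = 500 CHO-CHOP cells per well | buffer or medium = F12 with 10% FBS | incubation = 16-18 h cell attachment, then 6 h compound exposure, 37 °C | detection = luminescence read with Steady-Glo | read-out = percent activation relative to tunicamycin control | controls = tunicamycin high control, DMSO low control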
# NOD2-RIPK2 inh = inhibitors of human NOD2-RIPK2 interaction | O43353 | CHO BLA complementation NOD2-RIPK2, CCF4 ratio | inhibition, % at 4.98 µM | actives 0.38% (n = 360,000) | AID 624267; in the data active = inhibition above about 21%;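 note: 0% = vehicle only and 100% = reference blocker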
# CHOP inh = inhibitors of CHOP induction in ER stress response; CHO-K1 CHOP-promoter luciferase, tunicamycin-induced, 15-18 h; inhibition, % at 10 µM; actives 3.8% (n = 220,000); AID 2732;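 active = compounds that reduced the stress-induced luciferase reporter signal by more than about 70% of percent inhibition, limit read from the data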;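 note: 0% = tunicamycin plus vehicle and 100% = wells without tunicamycin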
# TLR9-MyD88 block = blocks human TLR9 binding to MyD88 | Q9NR96+Q99836 | CHO BLA complementation TLR9-MyD88, CCF4 FRET ratio | inhibition, % at 4.98 µM | actives 0.21% (n = 340,000);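 active = inhibition above the mean over all tested compounds plus 3 SD, cut at about 21% in these data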;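 note: 0% = DMSO only wells and 100% = clavulanate BLA inhibitor control wells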
# CHOP UPR conf = apoptotic UPR (CHOP) activation, confirmed; shares compounds with UPR CHOP act; CHO-CHOP cells, CHOP-luciferase reporter luminescence; percent of tunicamycin response, DMSO as zero; activation, % at 10 µM; actives 64% (n = 1,000); AID 463112; in the data active = activation above about 33%;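 note: 0% = DMSO wells and 100% = tunicamycin 10 µg/mL wells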
# Starred values were filed as active, the others as inactive; x = not tested or not shown.
SMILES,TLR4 MyD88 comp,UPR XBP1 act,UPR CHOP act,NOD2-RIPK2 inh,CHOP inh,TLR9-MyD88 block,CHOP UPR conf
CCCCCOC(=O)Cn1c(=O)oc2ccccc21,0,-2,1,-2,43,5,x
C[C@@H]1CN([C@H](C)CO)C(=O)CCCn2nncc2CO[C@H]1CN(C)Cc1ccncc1,x,x,x,-14,x,9,x
O=C(Nc1ccc(-c2cc3ccccc3oc2=O)c(Cl)c1)c1cccnc1,-7,1,-1,-6,33,7,x
COC(=O)c1ccc(C(=O)OC)c(NC(=O)CSc2cccc[n+]2[O-])c1,3,19,87*,-15,-64,6,122*
CN(C)CCCN(C(=O)c1ccc(S(=O)(=O)N(C)C2CCCCC2)cc1)c1nc2ccc(F)cc2s1,x,2,2,6,x,-1,x
O=C(N/N=C/c1ccccn1)c1cc(-c2ccc(Cl)cc2)nc2ccccc12,6,-2,264*,3,83*,-2,290*
CSCCC(C(=O)Nc1c(C)cccc1C)N(Cc1ccccc1)Cc1ccccc1 (configuration not stated),x,x,x,0,x,x,x
CCCn1c(SCC(=O)NCCc2ccccc2)nnc1-c1ccccn1,4,0,-3,-8,29,6,x
COCCNC(=O)C1CCCN(Cc2ccc(C)cc2)CC1 (configuration not stated),x,x,x,8,x,x,x
Cc1nc(N2CCc3ccccc3C2)[nH]c(=O)c1CCC(C)C,1,1,4,3,4,2,x
O=C(N/N=C/c1ccc(O)c(O)c1)NC12CC3CC(CC(C3)C1)C2,x,42*,145*,-3,x,0,157*
CC(=O)OC[C@@H]1CN(Cc2ccccc2)C[C@H](n2cnc3c(NCc4ccc(F)cc4)ncnc32)O1,x,x,x,-7,x,x,x
Cc1c(C#N)c(NC(=O)CCl)n(Cc2cccs2)c1C,-5,-2,87*,2,53,-1,71*
CCCCC(=O)Nc1nnc(C2=COCCO2)o1,-5,2,2,4,14,12,x
O=C1/C(=C/c2ccccn2)COc2ccccc21,23,4,1,-10,-48,3,x
CCCCCCCCOc1ccc(C2OC34CCCCC3C(C#N)(C#N)C2(C#N)C(=N)O4)cc1 (configuration not stated),-2,-2,45*,1,-46,6,29
O=C(/C=C/c1ccc(O)c(O)c1)c1ccccc1O,x,5,93*,-12,-127,3,81*
C/C(=N\NC(=O)c1cc2ccccc2cc1O)c1ccccn1,x,0,245*,1,x,3,292*
S=C1SCN(Cc2ccco2)CN1Cc1ccco1,x,7,59*,-7,-147,5,47*
CCOc1ccc(-c2nnn(CC(=O)Nc3cc(OC)ccc3OC)n2)cc1OCC,-11,3,0,-1,39,-6,x
FC(F)(F)C1=Nc2cccc3cccc(c23)N1,x,0,62*,-2,x,-8,27
COc1cccc(/C=N/n2c(N)c(S(=O)(=O)c3cccs3)c3nc4ccccc4nc32)c1,-7,-1,-3,-2,-42,-5,x
Cc1ccccc1NC(=O)c1c2c(nc3ccccc13)CCC2,-11,0,1,-3,50,0,x
COc1cc(C(=O)Sc2ccc(Cl)cc2)cc(OC)c1OC,-2,21,55*,4,62,6,73*
Oc1c(C(c2ccccn2)N2CCC(Cc3ccccc3)CC2)cc(Cl)c2cccnc12 (configuration not stated),2,14,43*,x,-346,x,74*
SMILES,TLR4 MyD88 comp,UPR XBP1 act,UPR CHOP act,NOD2-RIPK2 inh,CHOP inh,TLR9-MyD88 block,CHOP UPR conf
Cc1ccc(/C=C2/Sc3ccccc3N(CC(=O)NCC3CCCO3)C2=O)cc1 (configuration not stated),x,-1,1,-1,x,3,x
CCC(C)(C)C1CCC2(CC1)NC(=O)N(CC(=O)NC(C)CCc1ccccc1)C2=O (configuration not stated),x,-2,0,-7,x,-1,x
Cc1cc(C(=O)CCl)c(C)n1Cc1ccco1,-11,-1,99*,5,-143,-6,236*
CCc1cccc2c(C(=O)CCl)c[nH]c12,1,0,84*,-4,-141,-10,66*
O=C(Nc1nc2ccc(F)cc2s1)c1ccccn1,9,-8,80*,x,81*,x,73*
O=C(Nc1ccc(Cl)cc1)Nc1ccc2c(c1)OCO2,x,2,7,-6,x,-14,x
CCc1cc2c(=O)[nH]c(-c3ccccn3)nc2s1,-5,11,290*,-2,47,7,247*
COc1cc(/C=C2\C(=O)ON=C2c2ccc(Cl)cc2)ccc1O,x,0,180*,x,x,x,143*
CCCCOC(=O)/C=C\C(=O)NC(N)=O,x,-5,88*,8,-24,3,121*
O=C(Nc1cccc(F)c1)C1CC(=O)N(c2ccc(Br)cc2)C1 (configuration not stated),1,-2,1,6,40,-1,x
O=C1/C(=C/c2ccccc2[N+](=O)[O-])COc2ccccc21,14,-1,173*,13,95*,-4,85*
CN=c1scc(-c2ccco2)n1/N=C/c1ccc(O)c(O)c1,-9,-3,52*,-6,23,0,70*
Cc1cc(C)n(-c2nc(NC(C)(C)C)nc(NC(C)(C)C)n2)n1,-4,9,108*,-4,78*,3,45*
COc1ccc(C2C3=C(CC(C)(C)CC3=O)Oc3ncn(Cc4ccco4)c(=N)c32)cc1 (configuration not stated),3,0,44*,-7,38,-7,0
O=c1c2c3c(sc2ncn1/N=C/c1ccc([N+](=O)[O-])o1)CCCC3,-9,-9,213*,10,57,0,195*
CSc1nnc(NC(=O)c2nc(S(=O)(=O)Cc3ccccc3F)ncc2Cl)s1,x,-9,44*,7,x,5,77*
O=C1C=C(OCCF)CC(c2ccccc2C(F)(F)F)O1 (configuration not stated),x,x,x,1,x,x,x
C=CCNC(=O)/C(C#N)=C\c1cc(Cl)c(O)c(OCC)c1,2,x,x,-4,-1,-7,x
O=C(c1cccs1)N(C(=O)c1cccs1)c1ccc(Br)cn1,4,86*,98*,-4,41,-5,59*
N#Cc1ccc(S(=O)(=O)N2CCN(CN3C(=O)CC4(CCCC4)C3=O)CC2)cc1,x,x,x,2,x,2,x
